Experimental data: PubChem BioAssay
Calls of active or inactive are those of the source.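 Rule for the calls, unless noted: active = visually confirmed hit in the image check and inhibition above 20%; inconclusive = visually confirmed hit but inhibition not above 20%; inactive = no visual hit in the image check.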

Assays:
[1] = inhibitors of TNFa-induced NFkB p65 translocation, primary screen, imaging, HUVEC, MLSMR starter and 10KST1 sets (AID 438;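 active = inhibition above 20% together with a positive visual image hit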;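 note: compound added about 3h40 before a 20 min TNFalpha stimulation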;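 for inhibition: signal is the nuclear over cytoplasmic p65 intensity ratio per well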); conditions: HUVEC TNFa-induced p65 nuclear translocation; cell count: measured here: nuclei count (cytotoxicity indicator), at 2.08 µM; inhibition: at 2 µM, stronger effect = higher value, 0% TNFa-plus-vehicle, 100% no-TNFa wells
[2] = endothelial E-selectin expression blockers – imaging, HUVEC, immunofluorescence, MLSMR starter and 10KST1 sets, primary screen (AID 487); conditions: HUVEC TNFalpha-induced E-selectin immunofluorescence imaging, at 2 µM; inhibition: stronger effect = higher value; nuclei count: measured here: cell number, toxicity;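 for inhibition: signal is fraction of cell area covered by stained E-selectin grains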;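 for nuclei count: 100% = median nuclei count of all wells on the same plate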
[3] = Primary imaging screen for DUSP6 inhibitors that restore phospho-Erk in transfected HeLa cells, chemical complementation (AID 609;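 active = compounds giving at least 50% inhibition in the cell-based MKP-3 phosphatase rescue imaging test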;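 for inhibition: phospho-Erk level distribution per well compared with pooled transfected vehicle control wells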); conditions: HeLa MKP-3 transfected, phospho-Erk imaging KS statistic, at 10 µM, cells stimulated with TPA for 15 min
[4] = biological target: Dual specificity protein phosphatase 6 (Homo sapiens) (UniProt Q16828); experiment: as above; conditions: HeLa MKP-3 transfected, phospho-Erk imaging KS statistic; at 10 µM; stronger effect = higher value; cells stimulated with TPA for 15 min
[5] = biological target: Voltage-gated potassium channel subunit beta-2 (Rattus norvegicus) (UniProt P62483); experiment: inhibitors of rat Kvbeta2 reductase activity – biochemical, NADPH fluorescence, primary screen (AID 622;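 active = fluorescence slope higher than the sample average by over 3 SD, cut at about -0.22 in these data, passing the limit was not always enough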;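 note: slope of raw intensity against log time taken from 70 to 1610 s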); conditions: recombinant KvBeta, 4-cyanobenzaldehyde reduction, at 10 µM, stronger effect = higher value
[6] = biological target: Voltage-gated potassium channel subunit beta-2 (Rattus norvegicus) (UniProt P62483); experiment: enhancers of rat Kvbeta2 NADPH turnover – biochemical, NADPH fluorescence, primary screen (AID 623;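 active = NADPH fluorescence slope more negative than the mean of all samples by about 3 SD, 99.7% confidence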;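 note: fluorescence intensity change per second fitted from 20 to 320 s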); conditions: Recombinant KvBeta, NADPH fluorescence decrease slope, 10 min; at 10 µM; stronger effect = lower value
[7] = biological target: Alpha-2C adrenergic receptor (Homo sapiens) (UniProt P18825); experiment: compounds altering alpha2C-coupled GIRK flux – cell-based, HEK293 alpha2C/GIRK1/2, thallium flux, primary screen (AID 624;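 active = fluorescence slope after compound addition differing from the mean of all screened samples at 99.7% confidence, in either direction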;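 note: slope of fluorescence ratio to pre-addition baseline per second over 15 to 24 s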); conditions: thallium flux BTC fluorescence, at 10 µM, actives lie on both sides
[8] = inhibitors of larval lipid processing in zebrafish, primary screen, whole organism, PED6 fluorescence, gall bladder and intestine (AID 686;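 active = a full or partial loss of lipid-probe fluorescence in the fish gall bladder, intestine or both, judged by eye; inactive = no fluorescence loss, or compound toxic to the fish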;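 note: larvae 5 to 7 days old with five fish per well; signal comes from phospholipase A2 cleavage of quenched PED6 carried via bile; overnight exposure to compound and PED6 before scoring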); conditions: Zebrafish larvae PED6 lipid processing, fluorescence scoring; screened at 20 µM (by protocol)
Method in brief: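 Also added: quenched phospholipase substrate PED6, 100 nM final, ingested by larvae; System: zebrafish larvae, 5-7 d; Quantity: 5 larvae per well; Compound: 20 µM single dose; Schedule: overnight compound and PED6 incubation; Read-out: visual per-well fluorescence inhibition score; Measured by: By-eye fluorescence microscopy; Medium: E3.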

[9] = loss of swimming-algae plug formation – whole organism, Chlamydomonas reinhardtii, WT vs cilia-less mutant, absorbance, 96-well, primary screen (AID 463189;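 active = inhibition at or above 50% relative to wild type and mutant plate controls; inactive = inhibition below 50%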;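 note: 0% = wild type cc124 cells in DMSO and 100% = ciliumless bld1 mutant cells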); conditions: Chlamydomonas reinhardtii gravitaxis, OD600 absorbance, 2 days; at 10 µM; stronger effect = higher value
[10] = measured here: cell density z-score
[11] = measured here: nuclear c-Myc green intensity z-score
[12] = measured here: nuclear pErk red intensity z-score, stronger effect = higher value

Dual specificity protein phosphatase 6 (Homo sapiens), sequence (Q16828 whole entry, looked up): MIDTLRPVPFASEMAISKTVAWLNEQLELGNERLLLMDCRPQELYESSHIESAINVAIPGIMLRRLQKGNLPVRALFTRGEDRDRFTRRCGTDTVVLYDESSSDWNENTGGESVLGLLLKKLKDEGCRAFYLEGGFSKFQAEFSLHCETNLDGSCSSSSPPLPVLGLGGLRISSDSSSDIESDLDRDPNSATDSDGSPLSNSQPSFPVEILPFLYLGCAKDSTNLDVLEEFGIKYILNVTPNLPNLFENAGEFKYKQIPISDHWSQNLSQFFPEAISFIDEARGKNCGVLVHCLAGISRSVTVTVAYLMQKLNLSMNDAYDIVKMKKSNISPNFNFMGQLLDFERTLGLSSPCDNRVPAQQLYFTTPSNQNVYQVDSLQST
Alpha-2C adrenergic receptor (Homo sapiens), sequence (P18825 whole entry, looked up): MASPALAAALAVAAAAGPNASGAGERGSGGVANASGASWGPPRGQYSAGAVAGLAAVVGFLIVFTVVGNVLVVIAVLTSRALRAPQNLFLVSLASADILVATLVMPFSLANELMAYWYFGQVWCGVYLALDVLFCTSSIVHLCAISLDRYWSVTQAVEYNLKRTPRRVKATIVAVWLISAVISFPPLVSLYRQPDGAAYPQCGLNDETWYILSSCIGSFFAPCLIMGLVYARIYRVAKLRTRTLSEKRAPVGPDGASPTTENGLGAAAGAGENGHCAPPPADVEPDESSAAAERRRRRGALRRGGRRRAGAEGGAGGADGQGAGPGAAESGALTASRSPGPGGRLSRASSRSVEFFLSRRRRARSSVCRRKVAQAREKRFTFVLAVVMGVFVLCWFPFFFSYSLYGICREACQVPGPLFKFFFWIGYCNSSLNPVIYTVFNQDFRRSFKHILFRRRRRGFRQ
Voltage-gated potassium channel subunit beta-2 (Rattus norvegicus), sequence (P62483 whole entry, looked up): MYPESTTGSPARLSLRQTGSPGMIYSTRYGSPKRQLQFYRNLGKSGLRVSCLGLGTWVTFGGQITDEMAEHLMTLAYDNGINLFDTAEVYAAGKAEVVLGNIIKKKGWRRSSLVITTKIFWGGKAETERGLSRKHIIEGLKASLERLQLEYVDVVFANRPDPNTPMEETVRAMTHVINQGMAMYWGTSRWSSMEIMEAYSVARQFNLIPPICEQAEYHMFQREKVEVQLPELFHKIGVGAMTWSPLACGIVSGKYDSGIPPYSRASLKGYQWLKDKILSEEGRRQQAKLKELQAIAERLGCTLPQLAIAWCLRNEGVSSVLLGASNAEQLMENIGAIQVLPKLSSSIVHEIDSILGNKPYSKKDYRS

| Compound | cell count [1] | inhibition [1] | inhibition [2] | nuclei count [2] [%] | z-score [3, 10] | z-score [3, 11] | z-score [3, 12] | inhibition [4] | fluorescence slope [5] | NADPH fluorescence slope [6] | slope [7] | outcome [8] | inhibition [9] |
| --- | --- | --- | --- | --- | --- | --- | --- | --- | --- | --- | --- | --- | --- |
| CCCCCCn1cc(C(=O)O)c(=O)c2ccccc21 | 426 | -5.3% (inactive) | -95% (inactive) | 158 | -1.56 | 1.61 | 1.42 | -7.28% (inactive) | -0.402 (inactive) | -1.4e-06 (inactive) | 0.00525 (inactive) | inactive | -8.24% (inactive) |
| COc1ccc(OC(=O)c2cc3ccccc3o2)cc1 | 610 | -1.1% (inactive) | 77.3% (active) | 142 | -0.358 | -0.13 | -0.531 | -9.66% (inactive) | -0.377 (inactive) | -3.8e-05 (inactive) | 0.0058 (inactive) | inactive | -0.854% (inactive) |
| Cn1c(=O)c2c(nc(N3CCN(Cc4ccccc4)CC3)n2CC(=O)c2ccccc2)n(C)c1=O | 669 | 0.5% (inactive) | -198% (inactive) | 155 | 0.319 | -0.211 | 0.974 | 7.73% (inactive) | -0.533 (inactive) | -0.000101 (inactive) | 0.00454 (inactive) | inactive | -14.6% (inactive) |
| CCOC(=O)CSc1nc2sc3c(c2c(=O)[nH]1)CC(C)(C)OC3 | 583 | -40.2% (inactive) | 18.3% (inactive) | 123 | -1.86 | 1.97 | -0.11 | 7.48% (inactive) | -0.519 (inactive) | -0.000112 (inactive) | 0.0047 (inactive) | inactive | -8.53% (inactive) |
| Cc1ccc(C(=O)C2=C(O)C(=O)N(c3ncccn3)C2c2cccc(Cl)c2)o1 (stereo unspecified) | 472 | -8.1% (inactive) | -43% (inactive) | 177 | 0.573 | 0.527 | -0.321 | 0.671% (inactive) | -0.287 (inactive) | -2.1e-05 (inactive) | 0.00586 (inactive) | inactive | 1.33% (inactive) |
| COc1nc(N(C)S(=O)(=O)c2ccc(C)cc2)nc(C)c1Cl | 587 | -20% (inactive) | -69% (inactive) | 177 | -0.267 | -0.856 | 1.29 | 7.73% (inactive) | -0.362 (inactive) | -1.7e-05 (inactive) | 0.00412 (inactive) | inactive | -4.99% (inactive) |
| Cc1nc(-c2cn[nH]c2)c2cc(C)oc2n1 | 599 | -33.9% (inactive) | -51.1% (inactive) | 120 | -2.18 | 1.64 | 0.464 | -2.07% (inactive) | -0.491 (inactive) | -0.00022 (inactive) | 0.00453 (inactive) | inactive | -8.8% (inactive) |
| O=C(Nc1ccc2c(c1)OCO2)c1cc2n(n1)C(C(F)(F)F)CC(c1ccccc1)N2 (stereo unspecified) | 415 | -5.8% (inactive) | 33.8% (inactive) | 65.6 | -0.336 | 0.972 | -0.0303 | 7.48% (inactive) | -0.544 (inactive) | -7.9e-05 (inactive) | 0.00462 (inactive) | inactive | -16.3% (inactive) |
| CC(=O)N1CC=C2C(C#N)=C(N)C(C#N)(C#N)[C@H](c3ccoc3)[C@H]2C1 | 364 | -12.2% (inactive) | -63% (inactive) | 90.4 | 0.865 | 0.398 | -2.11 | -4.7% (inactive) | -0.371 (inactive) | 7.7e-06 (inactive) | 0.00495 (inactive) | inactive | -0.734% (inactive) |
| O/N=C(\c1ccc2c(c1)OCCO2)C1CCCCC1 | 483 | -8.4% (inactive) | 0.8% (inactive) | 88.1 | -0.525 | -0.257 | 1.15 | -1.98% (inactive) | -0.497 (inactive) | -3.9e-05 (inactive) | 0.00548 (inactive) | inactive | 124% (active) |
| CCCNC(=O)N(C)c1nncnc1C(=O)NC | 503 | -20.4% (inactive) | -13.3% (inactive) | 99.4 | 1.47 | 0.478 | -1.19 | 4.72% (inactive) | -0.517 (inactive) | 1.1e-05 (inactive) | 0.00825 (inactive) | inactive | -3.95% (inactive) |
| N/C(CCN1CCOCC1)=N/O | 570 | -20.6% (inactive) | 11.7% (inactive) | 147 | 0.759 | -0.712 | 0.254 | 22.7% (inactive) | -0.445 (inactive) | -1.6e-05 (inactive) | 0.00517 (inactive) | inactive | 17.7% (inactive) |
| CCOc1ccc(C2/C(=C(/O)c3ccc(F)cc3)C(=O)C(=O)N2CCCN(C)C)cc1 (stereo unspecified) | 564 | -4.5% (inactive) | -17% (inactive) | 186 | -0.359 | 0.0868 | -0.309 | -1.12% (inactive) | -0.388 (inactive) | -3e-05 (inactive) | 0.00504 (inactive) | inactive | -0.349% (inactive) |
| CC1(C)Cc2c(sc3nc4n(c(=N)c23)CCCCC4)CO1 | 637 | -5.2% (inactive) | 57.2% (inactive) | 169 | -0.678 | 2.31 | -0.487 | -7.28% (inactive) | -0.414 (inactive) | -4.7e-05 (inactive) | 0.00482 (inactive) | inactive | -1.35% (inactive) |
| C=CCn1c(=S)[nH]c2nc3c(cc2c1=O)CCCC3 | 546 | -1% (inactive) | -44.7% (inactive) | 112 | -0.436 | 2.14 | 0.929 | -7.28% (inactive) | -0.428 (inactive) | 4.7e-06 (inactive) | 0.0129 (inactive) | inactive | -0.142% (inactive) |
| Cn1c(=O)c2c(nc(SCCN3CCCCC3)n2Cc2ccc(Cl)cc2)n(C)c1=O | 498 | -3.7% (inactive) | -203% (inactive) | 140 | 0.51 | -0.662 | -1.54 | 21% (inactive) | -0.526 (inactive) | -1.5e-05 (inactive) | 0.00528 (inactive) | inactive | 104% (active) |
| COc1cccc(-c2nnc3sc(-c4ccco4)nn23)c1 | 467 | -4% (inactive) | 3.6% (inactive) | 105 | 1.05 | -0.932 | -0.641 | 8.31% (inactive) | -0.463 (inactive) | 1.3e-05 (inactive) | 0.00496 (inactive) | active; weak signal in gallbladder and intestine | 38.1% (inactive) |
| C=CCn1c(SCc2c(F)c(F)c(F)c(F)c2F)nc(O)cc1=O | 615 | -1.1% (inactive) | -11.1% (inactive) | 149 | 1.68 | -0.511 | 0.131 | 7.83% (inactive) | -0.502 (inactive) | -0.00012 (inactive) | 0.00491 (inactive) | inactive | 8.12% (inactive) |
| COc1ccc(-c2cn3ccsc3n2)cc1 | 536 | -3% (inactive) | -235% (inactive) | 197 | -1.31 | -1.4 | 1.15 | -8.95% (inactive) | -0.478 (inactive) | -0.000227 (inactive) | 0.00481 (inactive) | inactive | -19.1% (inactive) |
| CCOc1ccc(Cn2c(O)cc(=O)[nH]c2=O)cc1 | 530 | 1.9% (inactive) | -97.4% (inactive) | 190 | 0.509 | 0.944 | -0.603 | 14% (inactive) | -0.322 (inactive) | 9.9e-06 (inactive) | 0.00555 (inactive) | inactive | -15% (inactive) |
| Cc1ccc(C)c(OCc2nnc(NC(=O)c3ccco3)s2)c1 | 656 | -2.1% (inactive) | 37.1% (inactive) | 191 | -0.0885 | 2.13 | -0.0889 | -4.27% (inactive) | -0.389 (inactive) | -5.4e-05 (inactive) | 0.0056 (inactive) | inactive | -2.58% (inactive) |
| CN1C(=S)SC(N(O)C(=O)Nc2ccccc2)C1(C)C (stereo unspecified) | 486 | 8.3% (inactive) | -95.4% (inactive) | 168 | 0.407 | -0.73 | 0.0884 | 7.73% (inactive) | -0.52 (inactive) | -0.000109 (inactive) | 0.00576 (inactive) | inactive | -9.05% (inactive) |
